Measured values reported in article PMC5989537 (Journal of natural products, 2018).
Where two headings read alike, the source gives them in different places.

Assays:
Leishmania donovani = conditions: cited from earlier work
P. falciparum [1] = conditions: cited from earlier work
T. cruzi = conditions: cited from earlier work
T. brucei rhodesiense = conditions: cited from earlier work
P. falciparum (3D7) = test: Anti-plasmodial SYBR green assay, P. falciparum 3D7 blood parasites; type: cell-based, Plasmodium falciparum
[2] = tested on: intracellular L. (L.) amazonensis amastigotes; test: Intracellular L.; type: cell-based, Leishmania (L.) amazonensis; conditions: for intracellular parasitism (in words): 6.125, 25, 50 or 100 μM, 24 h; for reduction of the amastigote number over the control group: at higher concentrations, 24 h incubation, infected BALB/c macrophages
Method in brief: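 BALB/c bone-marrow-derived macrophages infected with stationary-phase L. (L.) amazonensis promastigotes (MHOM/BR/1973/M2269) at MOI 10 for 1 h, washed three times with PBS, then held 24 h at 33 °C, 5% CO2. Test compound added at 6.125, 25, 50 or 100 μM for 24 h at 33 °C. Cells washed, MeOH-fixed and stained; amastigotes counted in 300 cells on triplicate coverslips. Percent reduction taken versus untreated infected cells; two independent experiments.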

[3] = tested on: L. amazonensis promastigotes; test: Anti-leishmanial MTT viability assay, L. amazonensis promastigotes; type: cell-based, Leishmania (L.) amazonensis
T. cruzi epimastigotes = test: Anti-T. cruzi MTT viability assay, epimastigotes; type: cell-based, Trypanosoma cruzi
[4] = tested on: L. infantum promastigotes; test: Anti-leishmanial MTT viability assay, L. infantum promastigotes; type: cell-based, Leishmania (L.) infantum
HepG2 = test: Cytotoxicity on HepG2 cells; type: cell-based; conditions: HepG2, 24 h, MTT
HepG2 cells = test: HepG2 cell morphology by microscopy after treatment; type: cell-based, human; conditions: 24 h, concentration 10-fold higher than IC50 (10 μM)
P. falciparum [5] = test: In vitro association with artesunate; type: cell-based, Plasmodium falciparum; conditions: isobologram analysis
P. falciparum [6] = test: Stage-specific inhibitory activity on highly-synchronized parasites; type: cell-based, Plasmodium falciparum; conditions: 10-fold IC50, synchronized parasites
[7] = Plasmodium falciparum, 3D7, read-out: P. falciparum (3D7) EC50+/−S.D., 3D7 sensitive strain, SYBR green

Structure (SMILES)	EC50 (P. falciparum (3D7); [7]) [µM]	anti-plasmodial activity against P. falciparum (in words) (P. falciparum (3D7))	other results
Nc1ncc(/C=C/CNC(=O)c2cc(Br)c(Br)[nH]2)[nH]1 [Oroidin]	–	–	activity against Leishmania donovani (in words) (Leishmania donovani): inactive; anti-parasitic activity against P. falciparum (P. falciparum [1]): 3.9 µg/mL; activity against T. cruzi (in words) (T. cruzi): inactive; activity against T. brucei rhodesiense (T. brucei rhodesiense): 17.3 µg/mL
Cc1ccc(C(=O)NCCCCNCCCNC(=O)c2ccc(C)o2)o1 [Compound 51]	–	completely inactive	–
O=C(O)c1cc(Br)c(Br)[nH]1 [4,5-dibromo-1H-pyrrole-2-carboxylic acid]	–	–	anti-parasitic activity against P. falciparum (P. falciparum [1]): 5.8 µg/mL
O=C(NCCCNCCCCNCCCNC(=O)c1cc(Br)c(Br)[nH]1)c1cc(Br)c(Br)[nH]1 [Compound 23]	1.9 ± 1.2	as active as pseudoceratidine	EC50 (P. falciparum (3D7); read-out: P. falciparum (3D7) EC50+/−S.D., 3D7 sensitive strain, SYBR green): 2 ± 1 µM; intracellular parasitism (in words) [2]: reduced in a dose-dependent manner; reduction of the amastigote number over the control group [2]: approximately 80%; anti-parasitic activity against L. (L.) amazonensis (in words) [3]: active, but considerably less potent
Cc1cccc(C(=O)NCCCCNCCCNC(=O)c2cccc(C)n2)n1 [Compound 47]	> 10	–	–
O=C(NCCCCCNC(=O)c1ccc[nH]1)c1ccc[nH]1 [Compound 28]	> 10	–	–
O=C(NCCCCNCCCNC(=O)c1nc2ccccc2[nH]1)c1nc2ccccc2[nH]1 [Compound 39]	> 10	–	–
COC(=O)c1cc(Br)c(Br)[nH]1	–	–	anti-parasitic activity against P. falciparum (P. falciparum [1]): 7.9 µg/mL
Cc1ccc(C(=O)NCCCCNCCCNC(=O)c2ccc(C)s2)s1 [Compound 43]	> 10	–	–
O=C(NCCCCNCCCNC(=O)c1cc2ccccc2[nH]1)c1cc2ccccc2[nH]1 [Compound 38]	> 10	–	–
O=C(NCCCCNCCCNC(=O)c1ccc(Br)s1)c1ccc(Br)s1 [Compound 42]	> 10	–	intracellular parasitism (in words) [2]: reduced in a dose-dependent manner; reduction of the amastigote number over the control group [2]: approximately 80%; anti-parasitic activity against L. (L.) amazonensis (in words) [3]: active, but considerably less potent
O=C(NCCCCNCCCNC(=O)c1cccc(Cl)n1)c1cccc(Cl)n1 [Compound 46]	> 10	–	–
O=C(NCCCCNCCCNC(=O)c1ccc(F)[nH]1)c1ccc(F)[nH]1 [Compound 35]	> 10	completely inactive	–
O=C(NCCCCNCCCNC(=O)c1ccc[nH]1)c1ccc[nH]1 [Compound 29]	> 10	completely inactive	–

Continued, in another order:

EC50 (P. falciparum (3D7); [7]) [µM]	Structure (SMILES)	anti-plasmodial activity against P. falciparum (in words) (P. falciparum (3D7))	other results
> 10	O=C(NCCCCCCCCNC(=O)c1cc(Br)c(Br)[nH]1)c1cc(Br)c(Br)[nH]1 [Compound 21]	inactive	–
> 10	O=C(NCCCCNCCCNC(=O)c1cc(Cl)c(Cl)[nH]1)c1cc(Cl)c(Cl)[nH]1 [Compound 33]	completely inactive	–
3 ± 1	O=C(NCCCCNCCCNC(=O)c1cc(Br)c(Br)o1)c1cc(Br)c(Br)o1 [Compound 50]	–	intracellular parasitism (in words) [2]: reduced in a dose-dependent manner; reduction of the amastigote number over the control group [2]: approximately 80%; anti-parasitic activity against L. (L.) amazonensis (in words) [3]: active, but considerably less potent
> 10	O=C(NCCSCCNC(=O)c1cc(Br)c(Br)[nH]1)c1cc(Br)c(Br)[nH]1 [Compound 27]	inactive	anti-parasitic activity against T. cruzi (in words) (T. cruzi epimastigotes): weak activity; anti-parasitic activity against L. (L.) amazonensis (in words) [3]: active, but considerably less potent
7 ± 1	O=C(NCCCCNCCCNC(=O)c1cc(Br)c[nH]1)c1cc(Br)c[nH]1 [Compound 31, 2,21-debromopseudoceratidine]	–	–
2 ± 1	O=C(NCCCCCCNCCCCCCNC(=O)c1cc(Br)c(Br)[nH]1)c1cc(Br)c(Br)[nH]1 [Compound 25]	as active as pseudoceratidine	–
> 10	[N-]=[N+]=NCC(=O)N(CCCCNC(=O)c1cc(Br)c(Br)[nH]1)CCCNC(=O)c1cc(Br)c(Br)[nH]1 [Compound 17]	inactive	anti-parasitic activity against L. (L.) infantum (in words) [4]: inactive; anti-parasitic activity against T. cruzi (in words) (T. cruzi epimastigotes): inactive; anti-parasitic activity against L. (L.) amazonensis (in words) [3]: inactive
1.1 ± 0.1	O=C(NCCCCNCCCNC(=O)c1cc(Br)c(Br)[nH]1)c1cc(Br)c(Br)[nH]1 [Compound 1, pseudoceratidine]	–	anti-parasitic activity against L. (L.) infantum (in words) [4]: essentially inactive; anti-parasitic activity against T. cruzi (in words) (T. cruzi epimastigotes): essentially inactive; HepG2 MDL50+/−S.D. (HepG2): 16 ± 1 (14.6 – 17.4) μM; toxicity for HepG2 cells by microscopic morphology (HepG2 cells): not toxic; interaction effect in combination with artesunate (P. falciparum [5]): additive; stage-specific inhibitory activity (in words) (P. falciparum [6]): inhibitory activity in the early ring stages; anti-parasitic activity against L. (L.) amazonensis (in words) [3]: essentially inactive
> 10	O=C(NCCCCCNC(=O)c1cc(Br)c(Br)[nH]1)c1cc(Br)c(Br)[nH]1 [Compound 20]	inactive	anti-parasitic activity against T. cruzi (in words) (T. cruzi epimastigotes): good anti-parasitic activity; anti-parasitic activity against L. (L.) amazonensis (in words) [3]: active, but considerably less potent
4 ± 1	CN(CCCCNC(=O)c1cc(Br)c(Br)[nH]1)CCCNC(=O)c1cc(Br)c(Br)[nH]1 [Compound 16, N-Methyl-pseudoceratidine]	still active	–
